Test results published in ChEMBL document CHEMBL2029337, “Synthesis and antimicrobial activities of structurally novel S,S'-bis(heterosubstituted) disulfides” (Bioorg Med Chem Lett, 2012).
In brackets after ≈: the same amount, converted by molar mass. Activity calls are given as the source filed them. The rule behind the calls is not given here.

How the values were obtained:
[1] = tested on: Bartonella sp.; assay: Antibacterial activity against Bartonella ssp. […] by agar dilution method; format: functional
[2] = tested on: Escherichia coli; assay: Antibacterial activity against Escherichia coli K-12 […] by agar dilution method; format: functional, organism-based
[3] = tested on: Staphylococcus aureus; assay: Antibacterial activity against methicillin-susceptible Staphylococcus aureus ATCC 25923 […] by agar dilution method; format: functional
[4] = tested on: Staphylococcus aureus; assay: Antibacterial activity against methicillin-resistant Staphylococcus aureus ATCC 43300 […] by agar dilution method; format: functional
[5] = Antibacterial activity against Francisella tularensis subspecies holarctica LVS after 48 hrs by broth dilution method; format: functional, Francisella tularensis subsp. holarctica LVS
[6] = tested on: Staphylococcus aureus; assay: Antibacterial activity against methicillin-resistant Staphylococcus aureus ATCC 43300 assessed as growth inhibition at 10 ug after 24 hrs by agar-diffusion assay in presence of cystine; format: functional, organism-based
[7] = tested on: Staphylococcus aureus; assay: Antibacterial activity against methicillin-resistant Staphylococcus aureus ATCC 43300 assessed as growth inhibition at 10 ug after 24 hrs by agar-diffusion assay in presence of CoA; format: functional, organism-based
Method in brief: (§1)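 Kirby-Bauer well diffusion on an MRSA lawn (0.5 McFarland suspension swabbed onto tryptic soy agar). Four test agents sat in wells equidistant from a centre well holding 1 mg of additive in DMSO; a DMSO-only centre well served as vehicle control. After overnight incubation at 37 °C, the inhibition zones were examined for size or shape change.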

[8] = tested on: Staphylococcus aureus; assay: Antibacterial activity against methicillin-resistant Staphylococcus aureus ATCC 43300 assessed as growth inhibition at 10 ug after 24 hrs by agar-diffusion assay in presence of GSH; format: functional, organism-based; method in brief: as §1
[9] = tested on: Staphylococcus aureus; assay: Antibacterial activity against methicillin-resistant Staphylococcus aureus ATCC 43300 assessed as growth inhibition at 10 ug after 24 hrs by agar-diffusion assay in presence of glycine; format: functional, organism-based; method in brief: as §1
[10] = tested on: Staphylococcus aureus; assay: Antibacterial activity against methicillin-resistant Staphylococcus aureus ATCC 43300 assessed as growth inhibition at 10 ug after 24 hrs by agar-diffusion assay in presence of lysine; format: functional, organism-based; method in brief: as §1
[11] = tested on: Staphylococcus aureus; assay: Antibacterial activity against methicillin-resistant Staphylococcus aureus ATCC 43300 assessed as growth inhibition at 10 ug after 24 hrs by agar-diffusion assay in presence of valine; format: functional, organism-based; method in brief: as §1
[12] = tested on: Staphylococcus aureus; assay: Antibacterial activity against methicillin-resistant Staphylococcus aureus ATCC 43300 assessed as growth inhibition at 10 ug after 24 hrs by agar-diffusion assay in presence of iPrSSiPr; format: functional, organism-based; method in brief: as §1
[13] = tested on: Staphylococcus aureus; assay: Antibacterial activity against methicillin-resistant Staphylococcus aureus ATCC 43300 assessed as growth inhibition at 10 ug after 24 hrs by agar-diffusion assay in presence of PPh3; format: functional, organism-based; method in brief: as §1

| Compound | Activity [1] | Activity [2] | MIC [3] | MIC [4] | MIC [5] | growth inhibition (GI) [6] | growth inhibition (GI) [7] | growth inhibition (GI) [8] | growth inhibition (GI) [9] | growth inhibition (GI) [10] | growth inhibition (GI) [11] | growth inhibition (GI) [12] | growth inhibition (GI) [13] |
| --- | --- | --- | --- | --- | --- | --- | --- | --- | --- | --- | --- | --- | --- |
| CCCNSSNCCC | inactive | inactive | 8 µg/mL (≈ 44.4 µM) | 4 µg/mL (≈ 22.2 µM) | 16 µg/mL (≈ 88.7 µM) |  |  |  |  |  |  |  |  |
| CC(C)SSc1ccc([N+](=O)[O-])cc1 |  |  |  |  |  | inactive | inactive | inactive | Active | Active | Active | Active | Active |
| CC[C@H](C)OSSO[C@@H](C)CC | inactive | inactive | 16 µg/mL (≈ 76.1 µM) | 32 µg/mL (≈ 152 µM) | 16 µg/mL (≈ 76.1 µM) |  |  |  |  |  |  |  |  |
| CCC(C)OSSOC(C)CC (centres undefined) | inactive | inactive | 16 µg/mL (≈ 76.1 µM) | 8 µg/mL (≈ 38 µM) | 16 µg/mL (≈ 76.1 µM) |  |  |  |  |  |  |  |  |
| CC(C)[C@@H]1CC[C@@H](C)C[C@H]1OSSO[C@@H]1C[C@H](C)CC[C@H]1C(C)C | inactive | inactive | 8 µg/mL (≈ 21.4 µM) | 16 µg/mL (≈ 42.7 µM) | 4 µg/mL (≈ 10.7 µM) |  |  |  |  |  |  |  |  |
| c1ccc(NSSNc2ccccc2)cc1 | inactive | inactive | 4 µg/mL (≈ 16.1 µM) | 4 µg/mL (≈ 16.1 µM) | 0.5 µg/mL (≈ 2.01 µM) |  |  |  |  |  |  |  |  |
| CCCOSSOCCC | inactive | inactive | 32 µg/mL (≈ 176 µM) | 32 µg/mL (≈ 176 µM) | 16 µg/mL (≈ 87.8 µM) |  |  |  |  |  |  |  |  |
| CC(C)CN(CC(C)C)SSN(CC(C)C)CC(C)C | inactive | inactive | 16 µg/mL (≈ 49.9 µM) | 16 µg/mL (≈ 49.9 µM) | 1 µg/mL (≈ 3.12 µM) |  |  |  |  |  |  |  |  |
| CC(COSSOCC(C)c1ccccc1)c1ccccc1 (racemic) | inactive | inactive | 16 µg/mL (≈ 47.8 µM) | 16 µg/mL (≈ 47.8 µM) | 8 µg/mL (≈ 23.9 µM) |  |  |  |  |  |  |  |  |
| CCN(CC)SSN(CC)CC | inactive | inactive | 2 µg/mL (≈ 9.6 µM) | 2 µg/mL (≈ 9.6 µM) | 16 µg/mL (≈ 76.8 µM) |  |  |  |  |  |  |  |  |
| c1ccc(SSSSc2ccccc2)cc1 | inactive | inactive | 8 µg/mL (≈ 28.3 µM) | 8 µg/mL (≈ 28.3 µM) | 2 µg/mL (≈ 7.08 µM) |  |  |  |  |  |  |  |  |
| CC(C)[C@H]1CC[C@H](C)C[C@@H]1OSSO[C@H]1C[C@@H](C)CC[C@@H]1C(C)C | inactive | inactive | 8 µg/mL (≈ 21.4 µM) | 8 µg/mL (≈ 21.4 µM) | 4 µg/mL (≈ 10.7 µM) |  |  |  |  |  |  |  |  |
| CCCCNSSNCCCC | inactive | inactive | 8 µg/mL (≈ 38.4 µM) | 32 µg/mL (≈ 154 µM) | 4 µg/mL (≈ 19.2 µM) |  |  |  |  |  |  |  |  |
| CCCSSSSCCC | inactive | inactive | 32 µg/mL (≈ 149 µM) | 32 µg/mL (≈ 149 µM) | 1 µg/mL (≈ 4.66 µM) |  |  |  |  |  |  |  |  |
| CC1(C)S[C@@H]2[C@H](NC(=O)Cc3ccccc3)C(=O)N2[C@H]1C(=O)O [PENICILLIN G] |  |  | 0.25 µg/mL (≈ 0.748 µM) | 64 µg/mL (≈ 191 µM) |  | Active | Active | Active | Active | Active | Active | Active | Active |
| O=C(O)c1cn(C2CC2)c2cc(N3CCNCC3)c(F)cc2c1=O [CIPROFLOXACIN] |  |  |  |  | 0.125 µg/mL (≈ 0.377 µM) |  |  |  |  |  |  |  |  |
